Tested on: not listed separately
Experiment: Lipophilicity, log P of the compound in 0.1 N HCl solution
Format: physicochemical
Conditions: 0.1 N HCl solution; read-out: logP
How it was run: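 Partition coefficients of the hydrochloride salts were measured from 0.1 N HCl solution unless a footnote says otherwise. Some entries were not measured. They were calculated by adding the Δlog P of the corresponding phenanthrene analogues to the measured log P of a reference hydrochloride.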
For `CCCCCCCN(CCCCCCC)CC(O)c1cc2ccncc2c2cc(Br)ccc12` (stereo not given), the logP was 4.89. For `CC(C)(C)c1cc(C(O)CC2CCCCN2)c2ccccc2n1` (stereo not given), the logP was 2.03. Work on `CC(C)(C)c1cc(C(O)CC2CCCCN2)c2cc(Cl)ccc2n1` (stereo not given) yielded a logP of 2.74. For `CCCCN(CCCC)CC(O)c1c(OC)c2ccccc2c2ccccc12` (stereo not given), the logP was 2.55. In the case of `CCCCN(CCCC)CC(O)c1ccc(Cl)c2c(C)ccnc12` (stereo not given), the logP was 2.31. For `C=CCN(CC=C)CC(O)c1cc2ccccc2c2ccccc12` (stereo not given), the logP was 0.59. In the case of `CCNCC(O)c1cc(-c2ccccc2)nc(-c2ccccc2)c1` (stereo not given), the logP was 2.59. Compound `CCCCN(CCCC)CC(O)c1cnc2c(C(F)(F)F)cccc2c1` (stereo not given) has a logP of 1.92. In the case of `CCCN(CCC)CC(O)c1cc(-c2ccccc2)nc2ccccc12` (stereo not given), the logP was 1.69. In the case of `CCCCN(CCCC)CC(O)c1cnc2c(Cl)cc(Cl)cc2c1` (stereo not given), the logP was 2.46. With `CC(=O)N1CCCCC1CC(O)c1cc(C23CC4CC(CC(C4)C2)C3)nc2c(Cl)cc(Cl)cc12` (stereo not given) the logP was 4.29. In the case of `CCN(CC)CC(O)c1ccc(Cl)c2c(C)ccnc12` (stereo not given), the logP was 0.68. For `CCCCCCN(CCCCCC)CC(O)c1ccc(Cl)c2ncccc12` (stereo not given), the logP was 3.69. `OC(CN1CCCCCC1)c1cc(Cl)c2nc(-c3ccccc3)ccc2c1` (stereo not given) showed a logP of 3.62. Work on `CCCCN(CCCC)CC(O)c1cc(Cl)cc2c(C)ccnc12` (stereo not given) yielded a logP of 2.31. Compound `Cc1ccc(Oc2cc(C(O)CC3CCCCN3)c3cc(Cl)ccc3n2)cc1` (stereo not given) has a logP of 3.4. `CCCCCN(CCCCC)CC(O)c1cc2ccccc2c2ccccc12` (stereo not given) gave a logP of 4.01. Work on `OC(CN1C=COC=C1)c1cc(-c2ccc(F)cc2)nc2cc(F)ccc12` (stereo not given) yielded a logP of 0. With `OC(CC1CC2CCN1CC2)c1cc2ccccc2c2cc(Br)ccc12` (stereo not given) the logP was 2.98. For `CCCN(CCC)CC(O)c1cc(-c2ccccc2)nc(-c2ccccc2)c1` (stereo not given), the logP was 3.29. In the case of `OC(CC1CCCCN1)c1cc(C(F)(F)F)nc2ccccc12` (stereo not given), the logP was 0.93. Work on `CCCCCNCC(O)c1cc(-c2ccccc2)nc2ccccc12` (stereo not given) yielded a logP of 2.37. `Cc1cc(C(O)CN2CCCCCC2)cc2ccc(-c3ccccc3)nc12` (stereo not given) gave a logP of 3.47. For `CCCCN(CCCC)CC(O)c1ccc2cc(Cl)cc(Cl)c2n1` (stereo not given), the logP was 2.46. With `CCCCN(CCCC)CC(O)c1cc(OC)c2cc(OC)c(Cl)cc2n1` (stereo not given) the logP was 1.71. Work on `CCN(CC)CC(O)c1cc2ccccc2c2ccccc12` (stereo not given) yielded a logP of 1.37. Compound `CCN(CC)CC(O)c1cc(Cl)cc2cccnc12` (stereo not given) has a logP of 0.12. Compound `CCCCN(CCCC)CC(O)c1ccc(Cl)c2ccccc12` (stereo not given) has a logP of 2.19. `O=C(Nc1cccc(C(F)(F)F)c1)c1cc(C(O)CC2CCCCN2)c2cccc(C(F)(F)F)c2n1` (stereo not given) gave a logP of 2.3. `OC(CN1CCCCCC1)c1ccc2c(Cl)cc(-c3ccccc3)nc2c1` (stereo not given) showed a logP of 3.62. `N#CCCN(CC(O)c1cc2ccccc2c2ccccc12)C1CCCCC1` (stereo not given) showed a logP of 2.27. Work on `CCCCCCCN(CCCCCCC)CC(O)c1cc(-c2ccc(Br)cc2)nc(-c2ccc(Br)cc2)c1` (stereo not given) yielded a logP of 8.83. Work on `CCCNCC(O)c1cc2ccccc2c2ccccc12` (stereo not given) yielded a logP of 1.86. Work on `CCCCN(CCCC)CC(O)c1cc(-c2ccc(Cl)cc2)c2cc(OC)c(Cl)cc2n1` (stereo not given) yielded a logP of 4.4. `CCNCC(O)c1cc(-c2ccccc2)nc2ccccc12` (stereo not given) showed a logP of 0.99. For `CCCCNCC(O)c1cc(-c2ccccc2)nc2ccccc12` (stereo not given), the logP was 1.87. Work on `CCCCCCN(CCCCCC)CC(O)c1cc2ccccc2c2ccccc12` (stereo not given) yielded a logP of 4.94.

Tested on: Plasmodium berghei
Experiment: Antimalarial activity against Plasmodium berghei
Format: functional
Conditions: not given
With `CCCCCCCN(CCCCCCC)CC(O)c1cc2ccncc2c2cc(Br)ccc12` (stereo not given) the “log(1/C)” value was 2.12. With `CC(C)(C)c1cc(C(O)CC2CCCCN2)c2ccccc2n1` (stereo not given) the “log(1/C)” value was 2.08. In the case of `CC(C)(C)c1cc(C(O)CC2CCCCN2)c2cc(Cl)ccc2n1` (stereo not given), the “log(1/C)” value was 2.48.
